{
  "source": "ChEMBL document CHEMBL4196009",
  "about": "“Novel vitexin-inspired scaffold against leukemia” (Eur J Med Chem, 2018)",
  "key": {"SUP-B15 [1]": {"test_system": "SUP-B15", "experiment": "Induction of apoptosis in human SUP-B15 cells assessed as late apoptotic cells at 10 uM after 24 hrs by Annexin V-FITC/propidium iodide staining-based flow cytometry (reference value: 2.2%)", "type": "functional"}, "KOPN-8 [2]": {"test_system": "KOPN-8", "experiment": "Induction of apoptosis in human KOPN8 cells assessed as effect on Mcl-1 level at 30 uM pre-treated with NAC for 1 hr and measured after 24 hrs by Western blot analysis relative to control", "type": "functional", "method_in_brief": "(§1)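 KOPN-8 cells were exposed to compound for 3 h and 24 h, with or without N-acetylcysteine added to a parallel set as antioxidant. Lysates were analysed by Western blot for cleaved PARP, Mcl-1, Ser-2-phosphorylated RNAPII CTD, cMyc, total Rb and pRb. Signals were compared against controls for dose-dependent change.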"}, "KOPN-8 [3]": {"test_system": "KOPN-8", "experiment": "Effect on c-Myc expression in human KOPN8 cells at 10 uM after 3 hrs by Western blot analysis relative to control", "type": "functional", "method_in_brief": "(§2)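 KOPN-8 cells were treated at 10–100 µM final, with or without N-acetylcysteine co-addition, for 3 h and 24 h. Lysates were analysed by Western blot for PARP cleavage, Mcl-1, phospho-Ser2 RNAPII CTD, c-Myc, total Rb and pRb. Levels are relative to the vehicle control.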"}, "KOPN-8 [4]": {"test_system": "KOPN-8", "experiment": "Cell cycle arrest in human KOPN8 cells assessed as accumulation at G0/G1 phase at 10 uM after 24 hrs by propidium iodide staining-based flow cytometry (reference value: 24.77%)", "type": "functional", "method_in_brief": "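KOPN-8 cells treated 24 h alongside a DMSO vehicle and a staurosporine (2.0 µM) positive control. Apoptosis was scored by FITC Annexin V / propidium iodide flow cytometry with quadrant gating (early, late apoptotic). DNA content was measured by PI staining to give the percentage of cells in G0/G1, S and G2/M. Groups were compared by t-test; error bars are SD.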"}, "KOPN-8 [5]": {"test_system": "KOPN-8", "experiment": "Induction of apoptosis in human KOPN8 cells assessed as effect on Mcl-1 level at 10 uM after 3 hrs by Western blot analysis relative to control", "type": "functional", "method_in_brief": "as §2"}, "BJ": {"test_system": "BJ", "experiment": "Antiproliferative activity against human BJ cells after 72 hrs by CelTiter-Glo assay", "type": "cell-based"}, "KOPN-8 [6]": {"test_system": "KOPN-8", "experiment": "Antiproliferative activity against human KOPN8 cells after 72 hrs by CelTiter-Glo assay", "type": "functional, cell-based", "details": "KOPN-8, 72 h"}, "UoC-B1": {"test_system": "UoC-B1", "experiment": "Antiproliferative activity against human UOCB1 cells after 72 hrs by CelTiter-Glo assay", "type": "functional, cell-based", "details": "UoC-B1, 72 h"}, "KOPN-8 [7]": {"test_system": "KOPN-8", "experiment": "Effect on c-Myc expression in human KOPN8 cells at 100 uM pre-treated with NAC for 1 hr and measured after 24 hrs by Western blot analysis relative to control", "type": "functional"}, "KOPN-8 [8]": {"test_system": "KOPN-8", "experiment": "Effect on c-Myc expression in human KOPN8 cells at 30 uM pre-treated with NAC for 1 hr and measured after 3 hrs by Western blot analysis relative to control", "type": "functional"}, "KOPN-8 [9]": {"test_system": "KOPN-8", "experiment": "Induction of apoptosis in human KOPN8 cells assessed as effect on Mcl-1 level at 100 uM after 24 hrs by Western blot analysis relative to control", "type": "functional", "method_in_brief": "as §2"}, "HepG2": {"test_system": "HepG2", "experiment": "Antiproliferative activity against human HepG2 cells after 72 hrs by CelTiter-Glo assay", "type": "functional, cell-based", "details": "HepG2, 72 h"}, "SUP-B15 [10]": {"test_system": "SUP-B15", "experiment": "Induction of apoptosis in human SUP-B15 cells assessed as necrotic cells at 10 uM after 24 hrs by Annexin V-FITC/propidium iodide staining-based flow cytometry (reference value: 9.2%)", "type": "functional"}, "[11]": {"target": "T1, Retinoblastoma-associated protein (Homo sapiens) (UniProt P06400)", "T1 sequence (whole entry)": "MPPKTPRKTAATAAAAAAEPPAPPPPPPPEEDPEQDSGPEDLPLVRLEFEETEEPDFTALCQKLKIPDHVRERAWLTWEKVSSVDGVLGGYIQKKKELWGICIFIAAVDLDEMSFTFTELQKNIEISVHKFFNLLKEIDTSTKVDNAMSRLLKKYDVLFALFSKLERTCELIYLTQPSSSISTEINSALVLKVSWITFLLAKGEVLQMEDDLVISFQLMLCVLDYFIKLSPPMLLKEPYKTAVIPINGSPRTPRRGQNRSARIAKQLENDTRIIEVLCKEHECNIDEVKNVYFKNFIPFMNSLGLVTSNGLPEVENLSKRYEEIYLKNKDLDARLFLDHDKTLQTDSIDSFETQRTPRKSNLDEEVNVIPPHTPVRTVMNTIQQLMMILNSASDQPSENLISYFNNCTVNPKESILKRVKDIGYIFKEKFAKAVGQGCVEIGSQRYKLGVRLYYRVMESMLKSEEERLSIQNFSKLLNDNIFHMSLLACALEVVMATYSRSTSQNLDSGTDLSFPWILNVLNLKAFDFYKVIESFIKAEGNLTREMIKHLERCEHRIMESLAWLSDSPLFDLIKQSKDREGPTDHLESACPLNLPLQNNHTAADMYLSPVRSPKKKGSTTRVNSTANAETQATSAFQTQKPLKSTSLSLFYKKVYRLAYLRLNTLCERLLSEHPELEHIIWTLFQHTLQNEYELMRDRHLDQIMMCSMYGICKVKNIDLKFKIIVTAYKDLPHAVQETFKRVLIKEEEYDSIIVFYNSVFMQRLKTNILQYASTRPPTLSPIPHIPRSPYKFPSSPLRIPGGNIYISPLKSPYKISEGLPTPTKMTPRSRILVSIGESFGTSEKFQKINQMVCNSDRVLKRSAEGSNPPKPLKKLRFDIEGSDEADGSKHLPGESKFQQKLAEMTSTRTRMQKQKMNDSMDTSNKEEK", "experiment": "Inhibition of Rb phosphorylation in human KOPN8 cells assessed as ratio of phosphorylated Rb to total Rb levels at 30 uM pre-treated with NAC for 1 hr and measured after 24 hrs by Western blot analysis relative to control", "type": "cell-based", "method_in_brief": "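KOPN-8 pre-B ALL cells were treated for 3 h and 24 h, with or without N-acetyl cysteine added to a parallel set of cells as an antioxidant/ROS quencher. Lysates were analysed by Western blot for phosphorylated Rb and total Rb. The same blots also probed PARP cleavage, Mcl-1, Ser-2-phosphorylated RNAPII CTD and cMyc.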"}, "KOPN-8 [12]": {"test_system": "KOPN-8", "experiment": "Induction of apoptosis in human KOPN8 cells assessed as downregulation of Mcl-1 level after 3 to 24 hrs by Western blot analysis", "type": "functional, cell-based", "method_in_brief": "as §2"}, "SEM cells": {"test_system": "SEM cells", "experiment": "Antiproliferative activity against human SEM cells after 72 hrs by CelTiter-Glo assay", "type": "functional, cell-based"}, "SUP-B15 [13]": {"test_system": "SUP-B15", "experiment": "Antiproliferative activity against human SUP-B15 cells after 72 hrs by CelTiter-Glo assay", "type": "functional, cell-based", "details": "SUP-B15, 72 h"}, "KOPN-8 [14]": {"test_system": "KOPN-8", "experiment": "Induction of apoptosis in human KOPN8 cells assessed as effect on Mcl-1 level at 10 uM pre-treated with NAC for 1 hr and measured after 3 hrs by Western blot analysis relative to control", "type": "functional"}, "Homo sapiens [15]": {"organism": "Homo sapiens", "experiment": "Inhibition of RNA polymerase 2 C-terminal domain phosphorylation at Ser2 residue in human KOPN8 cells at 0.5 uM after 24 hrs by Western blot analysis", "type": "cell-based", "method_in_brief": "as §1"}, "Homo sapiens [16]": {"organism": "Homo sapiens", "experiment": "Inhibition of RNA polymerase 2 C-terminal domain phosphorylation at Ser2 residue in human KOPN8 cells at 0.5 uM after 3 hrs by Western blot analysis relative to control", "type": "cell-based", "method_in_brief": "as §1"}, "SUP-B15 [17]": {"test_system": "SUP-B15", "experiment": "Induction of apoptosis in human SUP-B15 cells assessed as necrotic cells at 5 uM after 24 hrs by Annexin V-FITC/propidium iodide staining-based flow cytometry (reference value: 9.2%)", "type": "functional"}},
  "data": [
    {"smiles": "COc1ccc(-c2c(I)c(=O)c3c(OC)cc(OC)cc3n2S(=O)(=O)c2ccc(OC)cc2)cc1", "values": [
      {"measurement": "Activity", "setting": "SUP-B15 [1]", "value": 7, "unit": "%"},
      {"measurement": "fold change (FC)", "setting": "KOPN-8 [2]", "value": 0.7},
      {"measurement": "fold change (FC)", "setting": "KOPN-8 [3]", "value": 0.9},
      {"measurement": "Activity", "setting": "KOPN-8 [4]", "value": 47.22, "unit": "%"},
      {"measurement": "fold change (FC)", "setting": "KOPN-8 [5]", "value": 0.8},
      {"measurement": "EC50", "setting": "BJ", "value": "> 34.5", "unit": "µM"},
      {"measurement": "EC50", "setting": "KOPN-8 [6]", "value": 8.58, "unit": "µM"},
      {"measurement": "EC50", "setting": "UoC-B1", "value": 2.55, "unit": "µM"},
      {"measurement": "fold change (FC)", "setting": "KOPN-8 [7]", "value": 0.1},
      {"measurement": "fold change (FC)", "setting": "KOPN-8 [8]", "value": 1},
      {"measurement": "fold change (FC)", "setting": "KOPN-8 [9]", "value": 0.1},
      {"measurement": "EC50", "setting": "HepG2", "value": "> 17.3", "unit": "µM"},
      {"measurement": "Activity", "setting": "SUP-B15 [10]", "value": 15.7, "unit": "%"},
      {"measurement": "fold change (FC)", "setting": "[11]", "value": 1},
      {"measurement": "Activity", "setting": "KOPN-8 [12]", "value": "Dose-dependent effect"},
      {"measurement": "EC50", "setting": "SEM cells", "value": 5.52, "unit": "µM"},
      {"measurement": "EC50", "setting": "SUP-B15 [13]", "value": 12.3, "unit": "µM"},
      {"measurement": "fold change (FC)", "setting": "KOPN-8 [14]", "value": 0.8}
    ]},
    {"smiles": "CN(C)C(=O)c1cc2cnc(Nc3ccc(N4CCNCC4)cn3)nc2n1C1CCCC1", "note": "[RIBOCICLIB]", "values": [
      {"measurement": "fold change (FC)", "setting": "Homo sapiens [15]", "value": 2.3},
      {"measurement": "fold change (FC)", "setting": "Homo sapiens [16]", "value": 0.8},
      {"measurement": "EC50", "setting": "BJ", "value": "> 65.5", "unit": "µM"},
      {"measurement": "EC50", "setting": "KOPN-8 [6]", "value": 0.501, "unit": "µM"},
      {"measurement": "EC50", "setting": "UoC-B1", "value": "> 65.5", "unit": "µM"},
      {"measurement": "EC50", "setting": "HepG2", "value": 0.286, "unit": "µM"},
      {"measurement": "EC50", "setting": "SEM cells", "value": 0.461, "unit": "µM"},
      {"measurement": "EC50", "setting": "SUP-B15 [13]", "value": "> 65.5", "unit": "µM"},
      {"measurement": "Activity", "setting": "SUP-B15 [17]", "value": 25.7, "unit": "%"}
    ]}
  ]
}
